Target: Short transient receptor potential channel 4 (Mus musculus) (UniProt Q9QUQ5)
Assay: TRPC4 channel current block, SAR follow-up, orthogonal assay, cell-based, manual patch clamp, HEK TRPC4beta/mu-opioid (AID 492983)
Settings: whole-cell patch clamp currents, at 1 µM, stronger effect = higher value
How it was run: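 System – HEK293 cells expressing TRPC4beta and mu-opioid receptor · Dosing – single test compound dose of 1 µM · Timing – over 2 min compound pretreatment, room temperature (22 °C) · Buffer or medium – ~400 nM free Ca2+ internal, pH 7.4 external · Detection – whole-cell patch clamp, 0 mV holding potential, -100 to +100 mV ramps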

Short transient receptor potential channel 4 (Mus musculus), sequence (Q9QUQ5 whole entry, looked up): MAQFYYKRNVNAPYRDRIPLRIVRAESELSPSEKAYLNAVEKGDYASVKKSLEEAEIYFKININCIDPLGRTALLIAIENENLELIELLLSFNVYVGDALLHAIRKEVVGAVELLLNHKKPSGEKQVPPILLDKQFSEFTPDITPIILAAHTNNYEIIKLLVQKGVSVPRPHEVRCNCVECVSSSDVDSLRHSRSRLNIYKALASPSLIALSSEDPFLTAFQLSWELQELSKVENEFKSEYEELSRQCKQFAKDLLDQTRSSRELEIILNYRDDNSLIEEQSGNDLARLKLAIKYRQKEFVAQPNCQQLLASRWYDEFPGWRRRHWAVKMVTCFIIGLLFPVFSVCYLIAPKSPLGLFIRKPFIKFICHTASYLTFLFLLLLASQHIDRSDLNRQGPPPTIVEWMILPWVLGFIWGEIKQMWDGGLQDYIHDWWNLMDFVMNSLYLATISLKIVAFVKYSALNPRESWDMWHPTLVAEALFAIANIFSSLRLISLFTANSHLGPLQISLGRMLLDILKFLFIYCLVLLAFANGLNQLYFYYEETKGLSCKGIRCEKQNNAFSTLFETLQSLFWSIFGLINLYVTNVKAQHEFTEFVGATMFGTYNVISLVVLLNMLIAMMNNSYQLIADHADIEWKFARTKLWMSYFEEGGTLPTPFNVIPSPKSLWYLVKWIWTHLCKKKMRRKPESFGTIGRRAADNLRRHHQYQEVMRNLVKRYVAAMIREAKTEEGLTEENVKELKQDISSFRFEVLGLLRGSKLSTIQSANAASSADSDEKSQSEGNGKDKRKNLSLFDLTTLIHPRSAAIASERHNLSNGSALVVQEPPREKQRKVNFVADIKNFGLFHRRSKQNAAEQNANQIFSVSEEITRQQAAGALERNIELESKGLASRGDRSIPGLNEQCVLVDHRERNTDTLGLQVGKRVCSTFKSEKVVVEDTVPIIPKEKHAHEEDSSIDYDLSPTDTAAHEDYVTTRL

inhibition at -100 mV: 69.5%
inhibition at +100 mV (measured here: outward current at +100 mV): 29.2%
Compound: Cc1cc(N2CCCCC2)nc2ccccc12
